Results from ChEMBL document CHEMBL1135768, “Design, synthesis, and SAR of tachykinin antagonists: modulation of balance in NK(1)/NK(2) receptor antagonist activity” (J Med Chem, 2002).

What was measured:
[1] = system: Substance-P receptor (Oryctolagus cuniculus); test: Tested for the binding affinity towards tachykinin receptor 1 (NK1) in rabbit pulmonary artery tissue
[2] = target: T1, Substance-K receptor (Oryctolagus cuniculus) (UniProt P79218); test: Tested for the binding affinity towards tachykinin receptor 2 (NK2) in rabbit pulmonary artery tissue
T1 sequence (whole entry): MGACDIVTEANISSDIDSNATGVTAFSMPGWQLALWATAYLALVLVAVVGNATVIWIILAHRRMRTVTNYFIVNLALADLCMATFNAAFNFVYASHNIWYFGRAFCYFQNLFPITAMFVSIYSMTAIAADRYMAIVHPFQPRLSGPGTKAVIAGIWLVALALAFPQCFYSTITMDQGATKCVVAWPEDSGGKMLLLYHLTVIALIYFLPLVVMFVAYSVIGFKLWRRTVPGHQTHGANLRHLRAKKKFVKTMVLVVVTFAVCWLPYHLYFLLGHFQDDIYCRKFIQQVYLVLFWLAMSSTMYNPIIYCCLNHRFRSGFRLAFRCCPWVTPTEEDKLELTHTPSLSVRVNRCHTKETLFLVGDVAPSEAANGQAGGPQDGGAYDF

Neuromedin-K receptor = target: T2, Neuromedin-K receptor (Homo sapiens, UniProt P29371); test: Inhibition of binding of [125I]MPNI to human Tachykinin receptor 3 (NK3) expressed in mouse erythroleukemia cells; type: cell-based
T2 sequence (P29371 whole entry): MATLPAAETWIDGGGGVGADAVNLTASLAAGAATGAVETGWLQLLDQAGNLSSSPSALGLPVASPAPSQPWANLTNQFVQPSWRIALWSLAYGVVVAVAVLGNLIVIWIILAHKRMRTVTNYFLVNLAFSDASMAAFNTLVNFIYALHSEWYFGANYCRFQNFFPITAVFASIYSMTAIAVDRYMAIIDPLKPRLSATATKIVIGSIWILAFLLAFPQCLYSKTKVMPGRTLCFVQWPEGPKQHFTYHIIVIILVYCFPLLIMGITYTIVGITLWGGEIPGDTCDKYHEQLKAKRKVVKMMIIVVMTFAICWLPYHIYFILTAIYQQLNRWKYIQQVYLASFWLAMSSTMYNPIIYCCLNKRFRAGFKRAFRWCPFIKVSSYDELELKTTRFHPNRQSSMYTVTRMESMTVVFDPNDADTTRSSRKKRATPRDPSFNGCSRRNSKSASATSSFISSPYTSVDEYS

Substance-K receptor = target: T3, Substance-K receptor (Homo sapiens, UniProt P21452); test: Inhibition of binding of [3H]NKA to human Tachykinin receptor 2 (NK2) expressed in mouse erythroleukemia cells; type: cell-based
T3 sequence (P21452 whole entry): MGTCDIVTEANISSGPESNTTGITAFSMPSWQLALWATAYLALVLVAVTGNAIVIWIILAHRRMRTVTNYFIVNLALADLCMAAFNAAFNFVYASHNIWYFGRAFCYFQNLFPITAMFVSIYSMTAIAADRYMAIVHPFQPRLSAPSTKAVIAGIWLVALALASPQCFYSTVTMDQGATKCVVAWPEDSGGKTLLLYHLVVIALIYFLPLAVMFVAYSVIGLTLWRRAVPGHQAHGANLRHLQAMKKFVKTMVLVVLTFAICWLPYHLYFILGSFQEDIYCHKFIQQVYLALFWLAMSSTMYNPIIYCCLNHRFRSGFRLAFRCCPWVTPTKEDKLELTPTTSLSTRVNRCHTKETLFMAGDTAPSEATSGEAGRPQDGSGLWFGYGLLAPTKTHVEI

[3] = target: Substance-P receptor (Cavia porcellus) (UniProt P30547); test: In vivo potency as dose ratio (ED50 ratio for Tachykinin receptor 1 in presence and absence of antagonist) in guinea pig PMM after oral administration at a dose 30 uM/Kg
Substance-P receptor = Substance-P receptor (Homo sapiens, UniProt P25103); test: Inhibition of binding of [3H]SP to Tachykinin receptor 1 of human tachykinin receptor expressed in mouse erythroleukemia cells; type: cell-based
[4] = target: Substance-P receptor (Cavia porcellus) (UniProt P30547); test: In vivo binding affinity towards Tachykinin receptor 1 after oral administration in presence of agonist ASMSP in guinea pig pulmonary tissue in lung plasma extravation assay; type: organism-based
Summary of the method: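 Guinea pig lung plasma extravasation model. Antagonist dosed orally; NK1-selective agonist ASMSP challenge 2 h postdose. Single ED50 calculated from dose response in three to six animals per dose over 4–5 dose levels, doses staggered across several days.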

[5] = Bioavailability in rat (dose 1-10 uM/kg i.v.); type: ADME, organism-based; details: in vivo, iv
Summary of the method: (§1)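 Compound given to rat (n = 3) or dog (n = 1) by iv bolus at 1–10 μmol/kg, or orally at 10–100 μmol/kg, as a solution in 75% poly(ethylene glycol) 400 in normal saline.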

[6] = Bioavailability in dog (dose 1-10 uM/kg i.v.); type: ADME, organism-based, Canis lupus familiaris; details: in vivo, iv
Summary of the method: as §1

[7] = target: T4, Substance-K receptor (Cavia porcellus) (UniProt Q64077); test: In vivo potency as dose ratio (ED50 ratio for Tachykinin receptor 2 (NK2) in presence and absence of antagonist) in guinea pig PMM after intravenous administration at a dose 10 uM/Kg
T4 sequence (whole entry): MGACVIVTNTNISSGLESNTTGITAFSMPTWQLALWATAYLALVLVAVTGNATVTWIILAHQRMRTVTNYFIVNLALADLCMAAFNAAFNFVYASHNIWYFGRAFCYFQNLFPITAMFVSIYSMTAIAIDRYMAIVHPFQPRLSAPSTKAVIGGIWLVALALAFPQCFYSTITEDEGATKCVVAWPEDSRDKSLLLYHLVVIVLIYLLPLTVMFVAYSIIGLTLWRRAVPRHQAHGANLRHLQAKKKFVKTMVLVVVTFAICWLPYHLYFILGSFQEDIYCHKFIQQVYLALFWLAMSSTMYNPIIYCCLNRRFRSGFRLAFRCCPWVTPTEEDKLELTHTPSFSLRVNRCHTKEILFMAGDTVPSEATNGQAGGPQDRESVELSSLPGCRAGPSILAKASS

[8] = target: T4, Substance-K receptor (Cavia porcellus); test: In vivo potency as dose ratio (ED50 ratio for Tachykinin receptor 2 (NK2) in presence and absence of antagonist) in guinea pig PMM after oral administration at a dose 30 uM/Kg
[9] = target: Substance-P receptor (Cavia porcellus) (UniProt P30547); test: In vivo potency as dose ratio (ED50 ratio for Tachykinin receptor 1 in presence and absence of antagonist) in guinea pig PMM after intravenous administration at a dose 10 uM/Kg

Chain of Substance-P receptor (Cavia porcellus) (P30547 whole entry): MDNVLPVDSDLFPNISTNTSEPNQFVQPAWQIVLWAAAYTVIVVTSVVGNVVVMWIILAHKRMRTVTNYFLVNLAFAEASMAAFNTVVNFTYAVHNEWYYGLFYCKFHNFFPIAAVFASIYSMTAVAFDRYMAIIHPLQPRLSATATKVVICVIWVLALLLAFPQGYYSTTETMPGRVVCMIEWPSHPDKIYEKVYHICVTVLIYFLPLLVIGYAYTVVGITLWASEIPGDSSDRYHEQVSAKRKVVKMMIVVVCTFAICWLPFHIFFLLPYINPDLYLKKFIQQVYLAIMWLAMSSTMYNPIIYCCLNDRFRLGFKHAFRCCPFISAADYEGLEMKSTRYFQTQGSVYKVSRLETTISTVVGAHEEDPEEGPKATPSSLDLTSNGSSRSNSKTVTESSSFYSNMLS
Chain of Substance-P receptor (P25103 whole entry): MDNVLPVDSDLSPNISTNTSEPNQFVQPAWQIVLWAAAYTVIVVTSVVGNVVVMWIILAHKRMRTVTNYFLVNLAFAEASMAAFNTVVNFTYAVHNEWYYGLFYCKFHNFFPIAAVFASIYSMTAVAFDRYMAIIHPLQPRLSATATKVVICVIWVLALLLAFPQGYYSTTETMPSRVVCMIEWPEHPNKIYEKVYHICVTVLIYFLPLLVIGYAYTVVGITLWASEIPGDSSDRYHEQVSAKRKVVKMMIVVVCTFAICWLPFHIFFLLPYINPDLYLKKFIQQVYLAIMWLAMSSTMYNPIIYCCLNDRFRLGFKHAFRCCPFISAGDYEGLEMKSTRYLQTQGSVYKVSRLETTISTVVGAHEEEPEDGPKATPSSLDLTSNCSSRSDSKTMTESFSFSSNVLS

CN(C[C@@H](CCN1CCC(c2ccccc2[S@+](C)[O-])CC1)c1ccc(Cl)c(Cl)c1)C(=O)c1cc(C#N)c(F)c2ccccc12
pKB [1]: 6.75 | pKB [2]: 6.2

Cc1c(C#N)cc(C(=O)N(C)C[C@@H](CCN2CCC(c3ccccc3[S@+](C)[O-])CC2)c2ccc(Cl)c(Cl)c2)c2ccccc12
pKB [1]: 8.53 | pKB [2]: 7.8

CCN1C(=O)c2ccccc2[C@H]1[C@@H](CCN1CCC(c2ccccc2[S@+](C)[O-])CC1)c1ccc(Cl)c(Cl)c1
Ki (Neuromedin-K receptor): 9190 nM | Ki (Substance-K receptor): 0.92 nM

CN(C[C@@H](CCN1CCC(c2ccc(O)cc2[S+](C)[O-])CC1)c1ccc(Cl)c(Cl)c1)C(=O)c1cc(C#N)cc2ccccc12 (mixture of isomers)
pKB [1]: 8.93 | pKB [2]: 8.34

CNC(=O)C1(N2CCCNC2=O)CCN(CC[C@H](CN(C)C(=O)c2cc(C#N)cc3ccccc23)c2ccc(Cl)c(Cl)c2)CC1
pKB [1]: 7.6 | pKB [2]: 8.22

COc1c(C#N)cc2ccccc2c1C(=O)N(C)C[C@@H](CCN1CCC(N2CCCNC2=O)CC1)c1ccc(Cl)c(Cl)c1
pKB [1]: 8.45 | pKB [2]: 7.92

CN(C[C@@H](CCN1CCC(c2c(F)cccc2[S+](C)[O-])CC1)c1ccc(Cl)c(Cl)c1)C(=O)c1cc(C#N)cc2ccccc12 (some centres not stated)
pKB [1]: 7.25 | pKB [2]: 6.83

CN(C[C@@H](CCN1CCC(c2ccccc2[S@+](C)[O-])CC1)c1ccc(Cl)c(Cl)c1)C(=O)c1cc(C#N)cc2cc(C#N)ccc12
pKB [1]: 7.77 | pKB [2]: 6.42

CN(C[C@@H](CCN1CCC(c2ccccc2[S@+](C)[O-])CC1)c1ccc(Cl)c(Cl)c1)C(=O)c1cc(C#N)c(Br)c2ccccc12
pKB [1]: 7.78 | pKB [2]: 6.99

CN(C[C@@H](CCN1CCC(c2ccccc2[S@+](C)[O-])CC1)c1ccc(Cl)c(Cl)c1)C(=O)c1cc(C#N)c(C#N)c2ccccc12
pKB [1]: 7.76 | pKB [2]: 7.65

COc1c(C#N)cc2ccccc2c1C(=O)N(C)C[C@@H](CCN1CCC(c2ccccc2[S@+](C)[O-])CC1)c1ccc(Cl)c(Cl)c1
dose ratio [3]: 610 | Ki (Substance-P receptor): 0.17 nM | Ki (Neuromedin-K receptor): 220 nM | ED50 [4]: 0.07 µmol/kg | bioavailability [5]: 12% | Ki (Substance-K receptor): 67 nM | bioavailability [6]: 51% | dose ratio [7]: 14 | dose ratio [8]: 2

COc1ccc2c(C(=O)N(C)C[C@@H](CCN3CCC(c4ccccc4[S@+](C)[O-])CC3)c3ccc(Cl)c(Cl)c3)cc(C#N)cc2c1
pKB [1]: 7 | pKB [2]: 7.97

COc1c(C#N)cc2ccccc2c1C(=O)N(C)C[C@@H](CCN1CCC(C(=O)N(C)C)(N2CCCCC2=O)CC1)c1ccc(Cl)c(Cl)c1
pKB [1]: 7.88 | pKB [2]: 7.7

CN(C[C@@H](CCN1CCC(c2cc(Br)ccc2[S+](C)[O-])CC1)c1ccc(Cl)c(Cl)c1)C(=O)c1cc(C#N)cc2ccccc12 (mixture of isomers)
pKB [1]: 8.46 | pKB [2]: 8.55

CN(C[C@@H](CCN1CCC(c2ccc(C(=O)O)cc2[S+](C)[O-])CC1)c1ccc(Cl)c(Cl)c1)C(=O)c1cc(C#N)cc2ccccc12 (mixture of isomers)
pKB [1]: 7.87 | pKB [2]: 6.38

CN(C[C@@H](CCN1CCC(c2ccc(F)cc2[S@+](C)[O-])CC1)c1ccc(Cl)c(Cl)c1)C(=O)c1cc(C#N)cc2ccccc12
dose ratio [3]: 4 | pKB [1]: 8.01 | dose ratio [9]: 126 | pKB [2]: 8.38 | dose ratio [7]: 153 | dose ratio [8]: 5

CNC(=O)C1(N2CCCNC2=O)CCN(CC[C@H](CN(C)C(=O)c2c(OC)c(C#N)cc3ccccc23)c2ccc(Cl)c(Cl)c2)CC1
pKB [1]: 8.14 | pKB [2]: 8.11

CN(C[C@@H](CCN1CCC(c2ccccc2[S+](C)[O-])CC1)c1ccc(Cl)c(Cl)c1)C(=O)c1cc(C#N)cc2ccccc12 (mixture of isomers)
pKB [2]: 8.48

CN(C)C(=O)C1(N2CCCCC2=O)CCN(CC[C@H](CN(C)C(=O)c2cc(C#N)cc3ccccc23)c2ccc(Cl)c(Cl)c2)CC1
pKB [1]: 7.36 | pKB [2]: 8.52

CN(C[C@@H](CCN1CCC(c2ccc([S+](C)[O-])cc2[S+](C)[O-])CC1)c1ccc(Cl)c(Cl)c1)C(=O)c1cc(C#N)cc2ccccc12 (mixture of isomers)
pKB [1]: 7.33 | pKB [2]: 8.27

CN(C[C@@H](CCN1CCC(N2CCCNC2=O)CC1)c1ccc(Cl)c(Cl)c1)C(=O)c1cc(C#N)cc2ccccc12
pKB [1]: 8.18 | pKB [2]: 7.86

COC(=O)c1ccc(C2CCN(CC[C@H](CN(C)C(=O)c3cc(C#N)cc4ccccc34)c3ccc(Cl)c(Cl)c3)CC2)c([S+](C)[O-])c1 (mixture of isomers)
pKB [1]: 7.92 | pKB [2]: 6.84

COC(=O)c1ccc(C2CCN(CC[C@H](CN(C)C(=O)c3c(OC)c(C#N)cc4ccccc34)c3ccc(Cl)c(Cl)c3)CC2)c([S+](C)[O-])c1 (some centres not stated)
pKB [1]: 8.85 | pKB [2]: < 7

CNC(=O)C1(N2CCOCC2=O)CCN(CC[C@H](CN(C)C(=O)c2c(OC)c(C#N)cc3ccccc23)c2ccc(Cl)c(Cl)c2)CC1
pKB [1]: 8.55 | pKB [2]: 7.79

CN(C[C@@H](CCN1CCC(c2cc(F)ccc2[S+](C)[O-])CC1)c1ccc(Cl)c(Cl)c1)C(=O)c1cc(C#N)cc2ccccc12 (mixture of isomers)
pKB [1]: 8.26 | pKB [2]: 8.34

CNC(=O)C1(N2CCCCC2=O)CCN(CC[C@H](CN(C)C(=O)c2cc(C#N)cc3ccccc23)c2ccc(Cl)c(Cl)c2)CC1
pKB [1]: 7.33 | pKB [2]: 8.44

CNC(=O)C1(N2CCOCC2=O)CCN(CC[C@H](CN(C)C(=O)c2cc(C#N)cc3ccccc23)c2ccc(Cl)c(Cl)c2)CC1
pKB [1]: 7.51 | pKB [2]: 7.81

CN(C[C@@H](CCN1CCC(c2ccccc2[S@+](C)[O-])CC1)c1ccc(Cl)c(Cl)c1)C(=O)c1cc(C#N)cc2cc(O)ccc12
pKB [1]: 8.02 | pKB [2]: 7.31

CN(C[C@@H](CCN1CCC(c2ccc(Br)cc2[S@+](C)[O-])CC1)c1ccc(Cl)c(Cl)c1)C(=O)c1cc(C#N)cc2ccccc12
pKB [1]: 8 | dose ratio [9]: 11 | pKB [2]: 8.12 | dose ratio [7]: 30

CN(C[C@@H](CCN1CCC(c2ccc(C(N)=O)cc2[S+](C)[O-])CC1)c1ccc(Cl)c(Cl)c1)C(=O)c1cc(C#N)cc2ccccc12 (mixture of isomers)
pKB [1]: 8.53 | pKB [2]: 6.92
